Values belong to the molecule of their own block, whether it stands above or below them. Activity calls are given as the source filed them. No cut-off for these calls is given here.
Columns and labels:
[1] = molecular target: NAD-dependent protein deacylase sirtuin-5, mitochondrial (Homo sapiens) (UniProt Q9NXA8); test: Activation of SIRT5 in human S2-013 cells assessed as decrease in GOT1 acetylation at 20 uM incubated for 24 hrs by Western blot analysis; details: filed as activator
Target sequence in this assay (Q9NXA8 whole entry, looked up, the tested form may be a part): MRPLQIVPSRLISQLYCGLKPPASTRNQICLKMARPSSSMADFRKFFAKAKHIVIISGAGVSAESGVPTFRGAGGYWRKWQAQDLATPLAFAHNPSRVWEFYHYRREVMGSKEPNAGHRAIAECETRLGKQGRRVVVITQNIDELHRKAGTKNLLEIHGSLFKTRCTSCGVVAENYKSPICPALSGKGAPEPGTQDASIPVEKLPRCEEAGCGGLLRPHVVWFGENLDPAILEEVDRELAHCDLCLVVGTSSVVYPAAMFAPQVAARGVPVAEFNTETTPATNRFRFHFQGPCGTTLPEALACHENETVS

[2] = molecular target: NAD-dependent protein deacylase sirtuin-5, mitochondrial (Homo sapiens) (UniProt Q9NXA8); test: Activation of human recombinant SIRT5 assessed as decrease in PDHA1-succinylation at 100 uM by Western blot analysis; details: filed as activator
Target sequence in this assay (Q9NXA8 whole entry, looked up, the tested form may be a part): as above

[3] = molecular target: NAD-dependent protein deacylase sirtuin-5, mitochondrial (Homo sapiens) (UniProt Q9NXA8); test: Activation of SIRT5 in human CAPAN-1 cells assessed as decrease in GOT1 acetylation at 20 uM incubated for 24 hrs by Western blot analysis; details: filed as activator
Target sequence in this assay (Q9NXA8 whole entry, looked up, the tested form may be a part): as above

[4] = molecular target: NAD-dependent protein deacylase sirtuin-5, mitochondrial (Homo sapiens) (UniProt Q9NXA8); test: Activation of N-terminal his-tagged human SIRT5 (34 to 302 residues) expressed in Escherichia coli assessed as fold activation at 10 to 100 uM using CPS1-succ537 as substrate in presence of NAD+; details: filed as activator, dose 10-100 µM
Procedure, shortened: (§1)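 Coupled enzymatic deacylation assay (nicotinamidase/GDH-coupled, continuous): 1.5 μM recombinant Sirtuin (expressed in E. coli, Ni-NTA purified, tag removed, size-exclusion purified) with 50 μM substrate peptide and 100 μM NAD+, without or with 10 μM or 100 μM 1,4-DHP, 5% final DMSO. Activity expressed relative to no-compound control.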
Target sequence in this assay (Q9NXA8 37-310 limits assumed): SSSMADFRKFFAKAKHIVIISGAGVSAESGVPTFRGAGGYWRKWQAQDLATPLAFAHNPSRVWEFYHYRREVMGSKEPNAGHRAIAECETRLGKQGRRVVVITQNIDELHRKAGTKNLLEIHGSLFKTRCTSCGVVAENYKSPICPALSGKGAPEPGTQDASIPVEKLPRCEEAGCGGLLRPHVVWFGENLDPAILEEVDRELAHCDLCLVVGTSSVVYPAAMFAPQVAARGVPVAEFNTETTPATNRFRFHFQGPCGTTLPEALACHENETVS

[5] = molecular target: NAD-dependent protein deacylase sirtuin-5, mitochondrial (Homo sapiens) (UniProt Q9NXA8); test: Activation of N-terminal his-tagged human SIRT5 (34 to 302 residues) expressed in Escherichia coli assessed as desuccinylation of substrate at 100 uM using CPS1-succ537 as substrate in presence of NAD+ by Mass spectrometry analysis; details: filed as activator
Procedure, shortened: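 MS-based desuccinylation assay: same components as coupled assay (1.5 μM Sirt5, 50 μM CPS1-succK537 peptide, 100 μM NAD+, 5% DMSO) but in 50 mM Na-phosphate pH 7.8 with 0.05 μg/μL PNCA to remove nicotinamide; compound at 100 μM; product and substrate peptides quantified by mass spectrometry.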
Target sequence in this assay (Q9NXA8 37-310 limits assumed): as above

[6] = molecular target: NAD-dependent protein deacylase sirtuin-5, mitochondrial (Homo sapiens) (UniProt Q9NXA8); test: Activation of SIRT5 in human MDA-MB-231 cells assessed as decrease in GLS activity at 50 uM using TMP substrate incubated for 4 to 24 hrs; details: filed as activator, time 4-24 hrs
Target sequence in this assay (Q9NXA8 whole entry, looked up, the tested form may be a part): as the sequence (Q9NXA8 whole entry, looked up, the tested form may be a part) above

[7] = molecular target: T1, NAD-dependent protein deacetylase sirtuin-1 (Homo sapiens) (UniProt Q96EB6); test: Activation of N-terminal his-tagged human SIRT1 expressed in Escherichia coli assessed as fold activation at 10 to 100 uM using p53-acK381 as substrate in presence of NAD+; details: filed as activator, dose 10-100 µM
T1 sequence (whole entry): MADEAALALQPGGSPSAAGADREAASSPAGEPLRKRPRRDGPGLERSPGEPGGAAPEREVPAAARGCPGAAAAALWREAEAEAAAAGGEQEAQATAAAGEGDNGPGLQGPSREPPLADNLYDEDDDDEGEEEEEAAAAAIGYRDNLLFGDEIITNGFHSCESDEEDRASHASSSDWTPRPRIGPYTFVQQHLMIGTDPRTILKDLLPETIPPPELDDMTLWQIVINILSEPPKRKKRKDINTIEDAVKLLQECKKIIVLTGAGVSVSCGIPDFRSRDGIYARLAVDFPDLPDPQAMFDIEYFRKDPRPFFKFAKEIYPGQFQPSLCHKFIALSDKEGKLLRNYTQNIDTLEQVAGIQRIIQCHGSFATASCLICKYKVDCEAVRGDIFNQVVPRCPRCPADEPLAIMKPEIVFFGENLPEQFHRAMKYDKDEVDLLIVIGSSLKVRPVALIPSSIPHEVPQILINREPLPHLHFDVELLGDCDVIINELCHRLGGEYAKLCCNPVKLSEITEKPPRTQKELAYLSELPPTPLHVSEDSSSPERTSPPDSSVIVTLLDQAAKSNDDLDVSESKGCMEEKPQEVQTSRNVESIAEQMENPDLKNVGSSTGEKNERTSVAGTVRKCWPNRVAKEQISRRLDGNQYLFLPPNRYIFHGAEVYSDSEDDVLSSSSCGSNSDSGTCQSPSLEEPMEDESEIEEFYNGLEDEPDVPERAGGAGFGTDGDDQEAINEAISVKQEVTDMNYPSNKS
Procedure, shortened: as §1

[8] = molecular target: NAD-dependent protein deacylase sirtuin-5, mitochondrial (Homo sapiens) (UniProt Q9NXA8); test: Activation of N-terminal his-tagged human SIRT5 (34 to 302 residues) expressed in Escherichia coli assessed as fold activation at 100 uM using CPS1-succ537 as substrate in presence of NAD+; details: filed as activator
Procedure, shortened: as §1
Target sequence in this assay (Q9NXA8 37-310 limits assumed): as the sequence (Q9NXA8 37-310 limits assumed) above

[9] = molecular target: NAD-dependent protein deacylase sirtuin-5, mitochondrial (Homo sapiens) (UniProt Q9NXA8); test: Activation of N-terminal his-tagged human SIRT5 (34 to 302 residues) expressed in Escherichia coli assessed as fold activation at 10 uM using CPS1-succ537 as substrate in presence of NAD+; details: filed as activator
Procedure, shortened: as §1
Target sequence in this assay (Q9NXA8 37-310 limits assumed): as above

[10] = molecular target: T1, NAD-dependent protein deacetylase sirtuin-1 (Homo sapiens); test: Activation of N-terminal his-tagged human SIRT1 expressed in Escherichia coli at 10 to 100 uM using p53-acK381 as substrate in presence of NAD+; details: filed as activator, dose 10-100 µM
Procedure, shortened: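 Compound titration in the nicotinamidase/GDH-coupled deacylation assay. 1.5 μM recombinant Sirt1 (E. coli-expressed, Ni-NTA purified, tag removed, size-exclusion purified) was used with 50 μM p53-acK381 peptide and 100 μM NAD+. 1,4-DHP was added at the indicated concentrations in 5% final DMSO.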

[11] = molecular target: T1, NAD-dependent protein deacetylase sirtuin-1 (Homo sapiens); test: Activation of N-terminal his-tagged human SIRT1 expressed in Escherichia coli assessed as fold activation at 100 uM using p53-acK381 as substrate in presence of NAD+; details: filed as activator
Procedure, shortened: as §1

[12] = molecular target: T2, NAD-dependent protein deacetylase sirtuin-2 (Homo sapiens) (UniProt Q8IXJ6); test: Activation of N-terminal SUMO-tagged human SIRT2 (43 to 356 residues) expressed in Escherichia coli assessed as deacetylation of substrate at 100 uM using acetylated alpha tubulin-K2 as substrate in presence of NAD+; details: filed as activator
T2 sequence (whole entry): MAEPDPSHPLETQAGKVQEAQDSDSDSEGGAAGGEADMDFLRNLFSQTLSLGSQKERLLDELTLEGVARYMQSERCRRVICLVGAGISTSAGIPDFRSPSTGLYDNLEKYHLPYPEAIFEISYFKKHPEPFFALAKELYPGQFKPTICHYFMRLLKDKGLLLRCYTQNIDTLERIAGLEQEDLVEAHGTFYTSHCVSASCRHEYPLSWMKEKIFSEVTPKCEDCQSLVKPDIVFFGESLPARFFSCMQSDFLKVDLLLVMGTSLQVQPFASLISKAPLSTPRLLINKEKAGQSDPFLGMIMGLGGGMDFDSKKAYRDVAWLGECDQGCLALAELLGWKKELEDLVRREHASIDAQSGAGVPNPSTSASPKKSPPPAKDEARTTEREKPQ
Procedure, shortened: as §1

[13] = molecular target: T3, NAD-dependent protein deacetylase sirtuin-3, mitochondrial (Homo sapiens) (UniProt Q9NTG7); test: Activation of N-terminal his-tagged human SIRT3 (114 to 380 residues) expressed in Escherichia coli assessed as fold activation at 100 uM using ACS2-acK642 as substrate in presence of NAD+; details: filed as activator
T3 sequence (whole entry): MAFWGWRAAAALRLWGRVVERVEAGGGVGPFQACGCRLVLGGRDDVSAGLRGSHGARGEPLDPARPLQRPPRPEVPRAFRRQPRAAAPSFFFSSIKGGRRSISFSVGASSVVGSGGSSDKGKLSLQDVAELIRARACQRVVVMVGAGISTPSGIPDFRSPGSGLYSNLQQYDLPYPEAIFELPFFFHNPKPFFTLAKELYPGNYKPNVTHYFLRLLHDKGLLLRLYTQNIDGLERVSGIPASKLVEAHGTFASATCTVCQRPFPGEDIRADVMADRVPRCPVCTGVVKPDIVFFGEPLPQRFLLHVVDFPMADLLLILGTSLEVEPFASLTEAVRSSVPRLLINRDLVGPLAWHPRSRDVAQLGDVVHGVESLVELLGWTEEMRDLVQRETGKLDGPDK
Procedure, shortened: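 Coupled continuous enzymatic assay (nicotinamidase/GDH-linked): 1.5 µM purified Sirt3 with 50 µM ACS2-acK642 peptide and 100 µM NAD+, compound at 10 µM, 100 µM or titrated, 5% DMSO final; fold deacetylation versus no-compound control.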

Activity [1]: Active | Activity [2]: Active | Activity [3]: Active | fold change (FC) [4]: 3 | Activity [5]: Active | Activity [6]: Active
SMILES: CCOC(=O)C1=CN(C(=O)c2ccccc2)C=C(C(=O)OCC)C1c1ccsc1

fold change (FC) [7]: 1.5 | fold change (FC) [8]: 2 | fold change (FC) [9]: 1.2
SMILES: CCOC(=O)C1=CN(C(=O)c2cnc3ccccc3n2)C=C(C(=O)OCC)C1c1ccccc1

Activity [10]: Active
SMILES: CCOC(=O)C1=CN(C(=O)c2cc(OC)c(OC)c(OC)c2)C=C(C(=O)OCC)C1c1cccc(F)c1

Activity [10]: Active
SMILES: CCOC(=O)C1=CN(C(=O)c2cc(OC)c(OC)c(OC)c2)C=C(C(=O)OCC)C1c1cccc(C)c1

fold change (FC) [11]: 2.5
SMILES: CCOC(=O)C1=CN(C(=O)c2cc(OC)c(OC)c(OC)c2)C=C(C(=O)OCC)C1c1ccsc1

Activity [10]: Active
SMILES: CCOC(=O)C1=CN(Cc2cc(OC)c(OC)c(OC)c2)C=C(C(=O)OCC)C1c1ccccc1

fold change (FC) [11]: 2.5 | fold change (FC) [4]: 2
SMILES: CCOC(=O)C1=CN(C(=O)c2cc(OC)c(OC)c(OC)c2)C=C(C(=O)OCC)C1c1ccc(CN2CCN(C)CC2)cc1

fold change (FC) [8]: 2 | fold change (FC) [9]: 1.2
SMILES: CCOC(=O)C1=CN(C(=O)c2ccccc2)C=C(C(=O)OCC)C1c1ccc(Cl)cc1

fold change (FC) [7]: 1.5
SMILES: CCOC(=O)C1=CN(C(=O)c2ccc3ccccc3c2)C=C(C(=O)OCC)C1c1ccccc1

Activity [10]: Active
SMILES: CCOC(=O)C1=CN(C(=O)c2cc(OC)c(OC)c(OC)c2)C=C(C(=O)OCC)C1c1cccc(Cl)c1

fold change (FC) [8]: 2
SMILES: CCOC(=O)C1=CN(C(=O)c2cccc3ccccc23)C=C(C(=O)OCC)C1c1ccccc1

fold change (FC) [8]: 2
SMILES: CCOC(=O)C1=CN(Cc2ccccc2)C=C(C(=O)OCC)C1c1cccc2ccccc12

fold change (FC) [11]: 2.5 | fold change (FC) [4]: 2 | Activity [12]: Active
SMILES: CCOC(=O)C1=CN(C(=O)c2cc(OC)c(OC)c(OC)c2)C=C(C(=O)OCC)C1c1ccco1

fold change (FC) [7]: 1.5
SMILES: CCOC(=O)C1=CN(Cc2ccccc2)C=C(C(=O)OCC)C1c1ccco1

fold change (FC) [8]: 2
SMILES: CCOC(=O)C1=CN(Cc2ccccc2)C=C(C(=O)OCC)C1c1cc2ccccc2s1

fold change (FC) [7]: 1.5 | fold change (FC) [13]: 2
SMILES: CCOC(=O)C1=CN(Cc2ccccc2)C=C(C(=O)OCC)C1c1ccccc1
